From ChEMBL document CHEMBL4610112, “Novel Pyrrolopyridone Bromodomain and Extra-Terminal Motif (BET) Inhibitors Effective in Endocrine-Resistant ER+ Breast Cancer with Acquired Resistance to Fulvestrant and Palbociclib” (J Med Chem, 2020)

Legend:
[1] = Half life in CD1 mouse at 5 mg/kg, iv by LC-MS/MS analysis; format: ADME, organism-based; conditions: in vivo
How it was run: (§1)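 HCl salt dosed to CD1 mice iv (1 mg/mL) or by oral gavage (3 mg/mL) in 30% PEG400/70% (10% HP-β-CD in water) (v/v). Blood sampled at 0, 0.0833 (iv only), 0.25, 0.5, 1, 2, 4, 8 and 24 h, n = 3 per time point. Plasma levels measured by LC/MS/MS.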

[2] = target: CYP2C19 (Homo sapiens, UniProt P33261); experiment: Inhibition of human CYP2C19 at 10 uM; format: ADME
[3] = target: CYP1A2 (Homo sapiens, UniProt P05177); experiment: Inhibition of human CYP1A2 at 10 uM; format: ADME
[4] = target: CYP2C8 (Homo sapiens, UniProt P10632); experiment: Inhibition of human CYP2C8 at 10 uM; format: ADME
[5] = target: Voltage-gated inwardly rectifying potassium channel KCNH2 (Homo sapiens, UniProt Q12809); experiment: Inhibition of human ERG stably expressed in HEK293 cells; format: cell-based
How it was run: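 hERG inhibition measured in HEK293 cells stably transfected with the hERG gene, IC50 determined, dofetilide as positive control. Run by a contract lab.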

[6] = Intrinsic clearance in human hepatocytes assessed per million cells; format: ADME, cell-based, Hepatocyte; conditions: read-out: CLH
[7] = Induction of thrombocytopenia in Sprague-Dawley rat assessed as platelet count […] at 25 mg/kg, po administered via gavage daily for 10 days (reference value: […]); format: organism-based; conditions: in vivo, 240 h
[8] = target: CYP3A4 (Homo sapiens, UniProt P08684); experiment: Inhibition of human CYP3A4 at 10 uM; format: ADME
[9] = Tmax in CD1 mouse at 30 mg/kg, po by LC-MS/MS analysis; format: ADME, organism-based; conditions: in vivo
How it was run: (§2)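 HCl salt dosed to CD1 mice in 30% PEG400/70% (10% HP-β-CD in water) (v/v), at 1 mg/mL for iv (5 mg/kg) or 3 mg/mL for oral gavage (30 mg/kg). Blood sampled at 0, 0.0833 (iv only), 0.25, 0.5, 1, 2, 4, 8 and 24 h, n = 3 per time point. Plasma levels measured by LC/MS/MS.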

[10] = Toxicity in human MCF7:TAM1 cells xenografted ovariectomized athymic Nude-Foxn1 mouse assessed as effect on body weight at 50 mg/kg/day, po administered via gavage for 4 weeks; format: organism-based; conditions: in vivo, 672 h
How it was run: (§3)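 MCF-7:TAM1 tumors established in 4–6-week-old female ovariectomized athymic nude mice (nude/Foxn1) given tamoxifen 1.5 mg/mouse daily. […] Body weight tracked against pretreatment, with overt toxicity signs observed. Vehicle and tamoxifen (1.5 mg/mouse/day po) groups as comparators.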

[11] = Half life in human hepatocytes; format: ADME, cell-based, Hepatocyte
[12] = target: CYP2C9 (Homo sapiens, UniProt P11712); experiment: Inhibition of human CYP2C9 at 10 uM; format: ADME
[13] = AUC in CD1 mouse at 5 mg/kg, iv by LC-MS/MS analysis; format: ADME, organism-based; conditions: in vivo; how it was run: as §1
[14] = Clearance in CD1 mouse at 5 mg/kg, iv by LC-MS/MS analysis; format: ADME, organism-based; conditions: in vivo; how it was run: as §1
[15] = Oral bioavailability in CD1 mouse at 30 mg/kg by LC-MS/MS analysis; format: ADME, organism-based; conditions: in vivo; how it was run: as §2
[16] = target: CYP2A6 (Homo sapiens, UniProt P11509); experiment: Inhibition of human CYP2A6 at 10 uM; format: ADME
[17] = Protein binding in plasma (unknown origin); format: ADME, cell-free; conditions: human
How it was run: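 Protein binding reported as percent bound, ketoconazole as reference compound. Run by a contract lab.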

[18] = Toxicity in human MCF7:TAM1 cells xenografted ovariectomized athymic Nude-Foxn1 mouse assessed as adverse sign t at 50 mg/kg/day, po administered via gavage for 4 weeks; format: organism-based; conditions: in vivo, 672 h; how it was run: as §3
[19] = Cmax in CD1 mouse at 30 mg/kg, po by LC-MS/MS analysis; format: ADME, organism-based; parameters: dose 30 mg/kg, route oral; conditions: in vivo; how it was run: as §1
[20] = system: MCF7:TAM1; experiment: Antitumor activity against human MCF7:TAM1 cells xenografted in ovariectomized athymic Nude-Foxn1 mouse assessed as tumor growth inhibition at 30 mg/kg/day, po administered via gavage for 4 weeks relative to control; format: functional; conditions: 672 h, read-out: TGI
How it was run: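 MCF-7:Tam1 tumours established in 4–6 week old female ovariectomized athymic nude mice given daily tamoxifen 1.5 mg/mouse. […] Fulvestrant 1 (mg/mouse)/week sc. Tumour volume measured weekly by calipers as length × width² × π/6.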

[21] = Half life in CD1 mouse at 30 mg/kg, po by LC-MS/MS analysis; format: ADME, organism-based; conditions: in vivo; how it was run: as §1
[22] = AUC in CD1 mouse at 30 mg/kg, po by LC-MS/MS analysis; format: ADME, organism-based; conditions: in vivo; how it was run: as §1
[23] = Kinetic solubility of the compound in pH 7.4 PBS buffer; format: physicochemical; conditions: read-out: Kinetic_solubility
How it was run: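 Kinetic solubility in PBS at pH 7.4, progesterone as reference compound. Run by a contract lab.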

[24] = Volume of distribution at steady state in CD1 mouse at 5 mg/kg, iv by LC-MS/MS analysis; format: ADME, organism-based; conditions: in vivo; how it was run: as §2
[25] = target: CYP2D6 (Homo sapiens, UniProt P10635); experiment: Inhibition of human CYP2D6 at 10 uM; format: ADME
Chain of CYP2D6 (P10635 whole entry): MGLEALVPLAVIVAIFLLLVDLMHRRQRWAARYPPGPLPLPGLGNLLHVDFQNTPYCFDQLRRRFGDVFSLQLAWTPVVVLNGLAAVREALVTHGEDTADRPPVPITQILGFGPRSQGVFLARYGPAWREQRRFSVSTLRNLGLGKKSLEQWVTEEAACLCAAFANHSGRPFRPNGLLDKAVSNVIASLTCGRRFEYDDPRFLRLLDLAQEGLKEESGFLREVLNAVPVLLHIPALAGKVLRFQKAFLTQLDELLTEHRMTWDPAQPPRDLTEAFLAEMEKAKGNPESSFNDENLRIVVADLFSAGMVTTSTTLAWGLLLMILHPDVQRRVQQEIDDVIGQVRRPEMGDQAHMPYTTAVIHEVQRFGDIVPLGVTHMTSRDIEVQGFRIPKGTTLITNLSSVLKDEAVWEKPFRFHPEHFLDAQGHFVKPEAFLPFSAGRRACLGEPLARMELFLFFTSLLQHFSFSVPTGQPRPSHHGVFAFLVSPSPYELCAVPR

Chain of CYP2A6 (P11509 whole entry): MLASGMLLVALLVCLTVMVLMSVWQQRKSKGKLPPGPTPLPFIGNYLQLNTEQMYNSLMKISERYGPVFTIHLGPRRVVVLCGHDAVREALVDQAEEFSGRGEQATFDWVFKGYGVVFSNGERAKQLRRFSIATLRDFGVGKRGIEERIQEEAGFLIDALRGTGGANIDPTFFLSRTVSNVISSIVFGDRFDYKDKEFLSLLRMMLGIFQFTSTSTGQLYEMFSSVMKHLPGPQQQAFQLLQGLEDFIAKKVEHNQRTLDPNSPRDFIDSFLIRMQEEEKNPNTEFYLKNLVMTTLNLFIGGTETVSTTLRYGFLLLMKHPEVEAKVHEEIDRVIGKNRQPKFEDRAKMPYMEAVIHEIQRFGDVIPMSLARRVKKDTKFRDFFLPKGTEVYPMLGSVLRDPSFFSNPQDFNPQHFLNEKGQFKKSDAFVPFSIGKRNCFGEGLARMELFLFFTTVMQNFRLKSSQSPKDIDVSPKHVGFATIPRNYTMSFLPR
Chain of CYP2C8 (P10632 whole entry): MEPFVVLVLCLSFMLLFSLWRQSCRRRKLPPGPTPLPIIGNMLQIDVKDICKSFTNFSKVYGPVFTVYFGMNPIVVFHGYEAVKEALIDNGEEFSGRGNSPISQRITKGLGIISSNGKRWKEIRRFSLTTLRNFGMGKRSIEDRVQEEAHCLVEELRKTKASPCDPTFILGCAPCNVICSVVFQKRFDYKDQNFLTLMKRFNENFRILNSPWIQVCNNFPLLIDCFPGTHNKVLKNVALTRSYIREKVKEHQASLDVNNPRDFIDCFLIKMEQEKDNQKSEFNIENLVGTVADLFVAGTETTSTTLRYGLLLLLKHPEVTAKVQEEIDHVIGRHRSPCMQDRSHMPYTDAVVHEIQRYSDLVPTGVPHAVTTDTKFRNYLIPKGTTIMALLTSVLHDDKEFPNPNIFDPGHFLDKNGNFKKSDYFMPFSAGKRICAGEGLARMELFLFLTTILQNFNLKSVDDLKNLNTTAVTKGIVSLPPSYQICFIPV
Chain of CYP2C9 (P11712 whole entry): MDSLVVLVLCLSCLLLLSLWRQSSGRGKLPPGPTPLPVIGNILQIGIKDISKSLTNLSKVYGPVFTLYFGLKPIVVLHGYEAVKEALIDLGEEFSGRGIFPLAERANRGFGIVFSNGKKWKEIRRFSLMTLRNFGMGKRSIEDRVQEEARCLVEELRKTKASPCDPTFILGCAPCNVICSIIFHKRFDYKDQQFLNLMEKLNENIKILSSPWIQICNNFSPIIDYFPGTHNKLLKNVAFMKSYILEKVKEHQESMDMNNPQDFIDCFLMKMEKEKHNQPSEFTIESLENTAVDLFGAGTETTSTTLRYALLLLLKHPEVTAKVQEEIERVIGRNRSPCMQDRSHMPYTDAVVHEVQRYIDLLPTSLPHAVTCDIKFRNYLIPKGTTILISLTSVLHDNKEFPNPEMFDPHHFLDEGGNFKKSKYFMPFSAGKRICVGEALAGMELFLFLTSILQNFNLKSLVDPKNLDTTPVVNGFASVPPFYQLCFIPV
Chain of Voltage-gated inwardly rectifying potassium channel KCNH2 (Q12809 whole entry): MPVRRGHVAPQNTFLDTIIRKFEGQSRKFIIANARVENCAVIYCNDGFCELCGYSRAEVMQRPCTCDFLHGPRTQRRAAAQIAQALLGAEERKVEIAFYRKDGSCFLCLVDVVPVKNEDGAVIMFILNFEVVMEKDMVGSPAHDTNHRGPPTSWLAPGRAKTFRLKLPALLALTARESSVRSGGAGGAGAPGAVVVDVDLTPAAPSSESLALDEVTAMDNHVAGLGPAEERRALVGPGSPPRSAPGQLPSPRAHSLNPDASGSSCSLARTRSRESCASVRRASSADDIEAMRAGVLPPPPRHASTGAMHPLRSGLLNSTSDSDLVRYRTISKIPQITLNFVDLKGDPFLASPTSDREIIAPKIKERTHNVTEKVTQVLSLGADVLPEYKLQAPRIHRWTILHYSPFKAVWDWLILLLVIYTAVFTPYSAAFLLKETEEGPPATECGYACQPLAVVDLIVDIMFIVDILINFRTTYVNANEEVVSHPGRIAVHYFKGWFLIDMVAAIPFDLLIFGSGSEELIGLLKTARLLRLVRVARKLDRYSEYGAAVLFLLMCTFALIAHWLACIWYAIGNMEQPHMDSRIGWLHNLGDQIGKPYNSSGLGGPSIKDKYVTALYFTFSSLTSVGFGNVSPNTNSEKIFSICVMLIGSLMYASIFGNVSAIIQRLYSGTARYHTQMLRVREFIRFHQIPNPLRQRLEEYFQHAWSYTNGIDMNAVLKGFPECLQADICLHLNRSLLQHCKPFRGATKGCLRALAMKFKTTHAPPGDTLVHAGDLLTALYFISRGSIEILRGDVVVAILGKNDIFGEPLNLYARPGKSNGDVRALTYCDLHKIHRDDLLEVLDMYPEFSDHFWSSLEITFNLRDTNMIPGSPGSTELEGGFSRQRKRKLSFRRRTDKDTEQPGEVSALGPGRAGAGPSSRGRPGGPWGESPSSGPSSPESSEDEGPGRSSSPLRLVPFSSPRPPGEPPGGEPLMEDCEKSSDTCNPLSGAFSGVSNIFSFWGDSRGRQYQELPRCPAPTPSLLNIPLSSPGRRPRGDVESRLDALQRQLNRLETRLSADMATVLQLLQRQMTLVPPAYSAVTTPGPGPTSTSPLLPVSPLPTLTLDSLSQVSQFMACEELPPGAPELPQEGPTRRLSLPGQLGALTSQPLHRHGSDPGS
Chain of CYP2C19 (P33261 whole entry): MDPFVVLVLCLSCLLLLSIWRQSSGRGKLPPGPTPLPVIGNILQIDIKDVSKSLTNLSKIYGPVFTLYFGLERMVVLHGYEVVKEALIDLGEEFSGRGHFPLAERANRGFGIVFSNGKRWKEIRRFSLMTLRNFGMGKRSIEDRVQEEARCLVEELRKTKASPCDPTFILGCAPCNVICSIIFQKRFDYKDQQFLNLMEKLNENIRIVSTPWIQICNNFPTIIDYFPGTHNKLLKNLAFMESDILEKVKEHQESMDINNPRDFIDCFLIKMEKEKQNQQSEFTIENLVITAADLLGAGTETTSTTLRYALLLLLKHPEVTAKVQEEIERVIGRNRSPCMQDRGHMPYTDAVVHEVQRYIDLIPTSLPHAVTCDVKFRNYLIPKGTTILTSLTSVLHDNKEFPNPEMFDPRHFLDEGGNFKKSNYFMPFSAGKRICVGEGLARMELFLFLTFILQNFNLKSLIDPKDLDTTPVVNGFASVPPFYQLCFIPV
Chain of CYP1A2 (P05177 whole entry): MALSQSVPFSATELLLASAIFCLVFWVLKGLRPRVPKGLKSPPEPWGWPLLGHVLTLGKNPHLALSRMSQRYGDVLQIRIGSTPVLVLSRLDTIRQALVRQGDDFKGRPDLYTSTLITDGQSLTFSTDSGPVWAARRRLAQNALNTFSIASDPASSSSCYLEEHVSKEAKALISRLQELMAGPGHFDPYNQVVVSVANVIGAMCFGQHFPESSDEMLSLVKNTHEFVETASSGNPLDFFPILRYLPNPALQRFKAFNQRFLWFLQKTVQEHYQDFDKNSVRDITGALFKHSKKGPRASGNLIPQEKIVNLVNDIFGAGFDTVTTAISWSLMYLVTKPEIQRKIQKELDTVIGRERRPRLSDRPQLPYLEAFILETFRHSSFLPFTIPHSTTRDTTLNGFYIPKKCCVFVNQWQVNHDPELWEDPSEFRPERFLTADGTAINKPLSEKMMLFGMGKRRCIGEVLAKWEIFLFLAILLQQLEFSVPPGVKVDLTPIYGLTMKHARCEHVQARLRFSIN
Chain of CYP3A4 (P08684 whole entry): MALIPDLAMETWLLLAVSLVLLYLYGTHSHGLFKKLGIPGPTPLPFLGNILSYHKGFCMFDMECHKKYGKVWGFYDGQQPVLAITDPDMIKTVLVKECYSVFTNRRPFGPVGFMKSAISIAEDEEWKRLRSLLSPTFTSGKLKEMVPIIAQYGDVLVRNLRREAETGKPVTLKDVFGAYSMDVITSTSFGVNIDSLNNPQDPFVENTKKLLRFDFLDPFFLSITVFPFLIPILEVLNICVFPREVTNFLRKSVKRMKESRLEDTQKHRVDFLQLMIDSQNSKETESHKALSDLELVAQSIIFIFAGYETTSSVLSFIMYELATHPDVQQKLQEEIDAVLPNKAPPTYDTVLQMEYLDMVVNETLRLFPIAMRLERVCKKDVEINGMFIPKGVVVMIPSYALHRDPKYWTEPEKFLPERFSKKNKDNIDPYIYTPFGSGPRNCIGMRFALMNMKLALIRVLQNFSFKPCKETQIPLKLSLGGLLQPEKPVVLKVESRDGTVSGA

`CCS(=O)(=O)Nc1cc(-c2cn(C)c3c(=O)[nH]ccc23)cc2c1ccn2C(C)(c1ccccn1)c1ccccn1.Cl` gave a t1/2 [1] of 1.95 h, an inhibition at 10 µM [2] of 31.8% and an inhibition at 10 µM [3] of 2.29%. For the same compound, the inhibition at 10 µM [4] was 84.2%, the IC50 [5] was 29.3 µM and the hepatocyte CLint [6] was 6.86 µL/min/1e6 cells. For the same compound, the platelet count [7] was 1050 10^3/µL, the inhibition at 10 µM [8] was 50.6% and the Tmax [9] was 0.25 h. For the same compound, the Activity [10] was “Non-Toxic”, the t1/2 [11] was 3.37 h and the inhibition at 10 µM [12] was 30.7%. For the same compound, the AUC [13] was 3208 ng·h/mL, the clearance [14] was 25.5 mL/min/kg and the F [15] was 49%. The inhibition at 10 µM [16] was 7.47%, the PPB [17] was 97.98% and the Activity [18] was “Non-Toxic”. It also gave a Cmax [19] of 3090 ng/mL, an inhibition in vivo at 30 mg/kg/day [20] of 106% and a t1/2 [21] of 2.9 h. It also gave an AUC [22] of 9598 ng·h/mL, a solubility kinetic [23] of 73.4 µM and a Vdss [24] of 1.49 L/kg. It also gave an inhibition at 10 µM [25] of 14.5%.
